# Experimental data from ChEMBL document CHEMBL1121901, “Synthesis and structure-activity relationship of spiro[isochromanpiperidine] analogues for inhibition of histamine release” (1981).
# The source made the active and inactive calls. The rule behind the calls is not given here.
# Columns and labels:
# [1] = species: Rattus norvegicus; experiment: (§1) Inhibitory activity on the compound 48/80 induced release of Histamine from isolated rat peritoneal mast cells at a dose of 5*10e-4 mol; format: functional
# Method in brief: (§2)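 Rat peritoneal cells (~10% mast cells) collected by lavage with Tris-HCl-buffered (10 mmol, pH 7.4) salt solution. The reaction was stopped on ice. Histamine was measured by o-phthalaldehyde fluorometry in duplicate, expressed as % of total minus spontaneous release, with % inhibition taken versus 48/80 alone.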
# [2] = species: Rattus norvegicus; experiment: Inhibitory activity against 48/80 induced release of Histamine from isolated rat peritoneal mast cells at a dose of 2*10e-4 mol; format: functional; method in brief: as §2
# [3] = species: Rattus norvegicus; experiment: Inhibitory activity against 48/80 induced release of Histamine from isolated rat peritoneal mast cells at a dose of 10e-3 mol; Inactive; format: functional, cell-based; method in brief: as §2
# [4] = species: Rattus norvegicus; experiment: Inhibitory activity against 48/80 induced release of Histamine from isolated rat peritoneal mast cells at a dose of 5*10e-4 mol; Inactive; format: functional, cell-based
# [5] = species: Rattus norvegicus; experiment: Inhibitory activity against 48/80 induced release of Histamine from isolated rat peritoneal mast cells at a dose of 10e-3 mol; format: functional; method in brief: as §2
# [6] = species: Rattus norvegicus; experiment: Inhibitory activity against 48/80 induced release of Histamine from isolated rat peritoneal mast cells at a dose of 5*10e-4 mol; format: functional; method in brief: as §2
# [7] = species: Rattus norvegicus; experiment: Inhibitory activity on the compound (in 0.5% CMC solution) 48/80 induced release of Histamine rat mast cell degranulation at a dose of 0.25micorg/mL, incubated for 15 min at 37 degree C; format: functional
# Method in brief: (§3)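 Harvested rat peritoneal mast cells were preincubated 15 min at 37 °C with test compound suspended in 0.5% CMC (final 10^-3 mol/L). Degranulation was scored by inverted phase-contrast microscopy, counting >100 mast cells. % inhibition = 100[1 − (X − Z)/(Y − Z)], where Z corrects for degranulation in control medium.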
# [8] = species: Rattus norvegicus; experiment: Inhibitory activity (10e-3 mol/L) against 48/80 induced rat mast cell degranulation at a dose of 0.25ug/mL, incubated for 15 min at 37 degree C; format: functional; method in brief: as §3
# [9] = species: Rattus norvegicus; experiment: Inhibitory activity of histamine release at 2*10e-3 mol; format: functional
# [10] = species: Rattus norvegicus; experiment: as §1; format: functional; method in brief: as §2; remark: listed apart in the source
# [11] = species: Rattus norvegicus; experiment: Inhibitory activity on compound (in 0.5% CMC solution) 48/80 induced rat mast cell degranulation at a dose of 0.25micorg/mL, incubated for 15 min at 37 degree C; format: functional; method in brief: as §3
# [12] = species: Rattus norvegicus; experiment: Inhibitory activity on the compound 48/80 induced release of Histamine from isolated rat peritoneal mast cells at a dose of 10e-3 mol; format: functional; method in brief: as §2
# [13] = species: Rattus norvegicus; experiment: Inhibitory activity on the compound 48/80 induced release of Histamine from isolated rat peritoneal mast cells at a dose of 2*10e-4 mol; format: functional; method in brief: as §2
SMILES,inhibition [4],Inhibition [5],Inhibition [6],further results
Cl.O=C1OCC2(CCN(Cc3ccccc3)CC2)c2ccccc21,,,,Inhibition [1]: 31%; Inhibition [2]: 5%
OCC1(c2ccccc2)CCN(Cc2ccccc2)CC1,,,,inhibition [3]: inactive
CN1CCC(CO)(c2ccccc2)CC1,,,,inhibition [3]: inactive
CCOC(=O)C1c2ccccc2C(=O)OC12CCN(C)CC2 (centres undefined),inactive,,,
CN1CCC2(CC1)Cc1ccccc1C(=O)O2,inactive,,,
Cl.c1ccc(CCN2CCC3(CC2)COCc2ccccc23)cc1,,100%,96%,Inhibition [2]: 28%
CCOC(=O)C1c2ccccc2C(=O)OC12CCN(Cc1ccccc1)CC2.Cl (centres undefined),,84%,12%,
Cl.O=C1OC2(CCN(Cc3ccccc3)CC2)Cc2ccccc21,,76%,40%,Inhibition [7]: 94.5%; Inhibition [2]: 20%
Cl.O=C1OC2(CCN(c3ccccc3)CC2)Cc2ccccc21,,,,Inhibition [8]: 29.1%
O=C([O-])c1cc(=O)c2c(OCC(O)COc3cccc4oc(C(=O)[O-])cc(=O)c34)cccc2o1.[Na+].[Na+] [CROMOLYN SODIUM],,80%,58%,Inhibition [2]: 31%
CCCN1CCC2(CC1)Cc1ccccc1C(=O)O2,inactive,,,
C[N+]1(Cc2ccccc2)CCC2(CC1)Cc1ccccc1C(=O)O2.[I-] (centres undefined),,,,Inhibition [9]: 28%
CCCCCCN1CCC2(CC1)Cc1ccccc1C(=O)O2.Cl,,,67%,Inhibition [2]: 32%
Cl.O=C1OC2(CCN(CC3CCCCC3)CC2)Cc2ccccc21,,83%,47%,
O=C1OCC2(CCN(CCc3ccccc3)CC2)c2ccccc21,,100%,94%,Inhibition [2]: 15%
CCCCCN1CCC2(CC1)Cc1ccccc1C(=O)O2.Cl,,79%,35%,Inhibition [2]: 23%

SMILES,inhibition [4],Inhibition [5],Inhibition [6],further results
CCCCCCCCCCN1CCC2(CC1)Cc1ccccc1C(=O)O2,,,,inhibition [10]: inactive
CN(CCC1(C)COCc2ccccc21)Cc1ccccc1 (centres undefined),,,,Inhibition [7]: -8%
OCC1(c2ccccc2)CCN(CCc2ccccc2)CC1,,49%,,
C=CCN1CCC2(CC1)Cc1ccccc1C(=O)O2,inactive,,,
CC(C)CN1CCC2(CC1)Cc1ccccc1C(=O)O2,inactive,,,
Cl.O=C1OC2(CCN(CCc3ccccc3)CC2)Cc2ccccc21,,86%,6%,
CN1CCC2(CC1)COCc1ccccc12,inactive,,,
C=CCN1CCC2(CC1)OC(=O)c1ccccc1C2C(=O)OCC (centres undefined),inactive,,,
Cl.O=C1OC2(CCN(CCCc3ccccc3)CC2)Cc2ccccc21,,85%,18%,Inhibition [2]: 5%
O=C1OC2(CCN(C3CCCCC3)CC2)Cc2ccccc21,inactive,,,
O=C1OC2(CCC(Cc3ccccc3)CC2)Cc2ccccc21 (centres undefined),,,,Inhibition [11]: 52%
CCCCCCCCN1CCC2(CC1)Cc1ccccc1C(=O)O2,,,,inhibition [10]: inactive
CN1CCC2(CC1)COC(=O)c1ccccc12,inactive,,,
O=C1OC2(CCNCC2)Cc2ccccc21,inactive,,,
CCCCCCCN1CCC2(CC1)Cc1ccccc1C(=O)O2.Cl,,,,Inhibition [1]: 100%; Inhibition [12]: 100%; Inhibition [13]: 64%
CCCCN1CCC2(CC1)Cc1ccccc1C(=O)O2.Cl,,85%,43%,Inhibition [2]: 18%
